{"source": "ChEMBL document CHEMBL1121808", "about": "(1981)", "format_in_all_cases": "functional", "key": {"[1]": {"assay": "Relative potency expressed in percent to that of neurotensin was measured using guinea pig atria", "summary_of_the_method": "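Both atria dissected free of ventricles, fat and blood; beating spontaneously under 0.5 g resting tension in 15-mL baths of oxygenated Krebs at 30 °C. Equilibrated 45–60 min before peptide exposure. Contractile force recorded isometrically via force-displacement transducer.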"}, "[2]": {"assay": "Relative potency expressed in percent to that of neurotensin was measured using rat stomach strips assay"}, "[3]": {"assay": "Relative potency expressed in percent to that of neurotensin was measured using perfused rat heart assay", "summary_of_the_method": "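Male albino Wistar rats heparinized i.p. (2.5 mg/rat), then killed. Hearts perfused with filtered, oxygenated Krebs at 37 °C by peristaltic pump, flow raised over 5 min to 8 mL/min (perfusion pressure 70–90 mmHg). Stabilized 30 min before peptide infusion. Read-out: change in perfusion pressure via aortic-cannula side-arm transducer.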"}}, "note": "Peptide text beside a SMILES is read from it.", "data": [{"molecule": "CC[C@H](C)[C@H](NC(=O)[C@H](C)NC(=O)[C@@H]1CCCN1C(=O)[C@H](CCCN=C(N)N)NC(=O)[C@H](CCCN=C(N)N)NC(=O)[C@@H]1CCCN1C(=O)[C@H](CCCCN)NC(=O)[C@H](CC(N)=O)NC(=O)[C@H](CCC(=O)O)NC(=O)[C@H](Cc1ccc(O)cc1)NC(=O)[C@H](CC(C)C)NC(=O)[C@@H]1CCC(=O)N1)C(=O)N[C@@H](CC(C)C)C(=O)O", "values": [{"measurement": "Relative potency", "setting": "[1]", "value": "<0.01", "unit": "%"}, {"measurement": "Relative potency", "setting": "[2]", "value": 0.01, "unit": "%"}, {"measurement": "Relative potency", "setting": "[3]", "value": 0.01, "unit": "%"}]}, {"molecule": "CC[C@H](C)[C@H](NC(=O)[C@H](CC(C)C)NC(=O)[C@@H]1CCCN1C(=O)[C@H](CCCN=C(N)N)NC(=O)[C@H](CCCN=C(N)N)NC(=O)[C@@H]1CCCN1C(=O)[C@H](CCCCN)NC(=O)[C@H](CC(N)=O)NC(=O)[C@H](CCC(=O)O)NC(=O)[C@H](Cc1ccc(O)cc1)NC(=O)[C@H](CC(C)C)NC(=O)[C@@H]1CCC(=O)N1)C(=O)N[C@@H](CC(C)C)C(=O)O", "values": [{"measurement": "Relative potency", "setting": "[1]", "value": "< 0.01", "unit": "%"}, {"measurement": "Relative potency", "setting": "[2]", "value": "~0.03", "unit": "%"}, {"measurement": "Relative potency", "setting": "[3]", "value": 0.01, "unit": "%"}]}, {"molecule": "CC[C@H](C)[C@H](NC(=O)[C@@H](Cc1c[nH]c2ccccc12)NC(=O)[C@@H]1CCCN1C(=O)[C@H](CCCN=C(N)N)NC(=O)[C@H](CCCN=C(N)N)NC(=O)[C@@H]1CCCN1C(=O)[C@H](CCCCN)NC(=O)[C@H](CC(N)=O)NC(=O)[C@H](CCC(=O)O)NC(=O)[C@H](Cc1ccc(O)cc1)NC(=O)[C@H](CC(C)C)NC(=O)[C@@H]1CCC(=O)N1)C(=O)N[C@@H](CC(C)C)C(=O)O", "values": [{"measurement": "Relative potency", "setting": "[1]", "value": 0.01, "unit": "%"}, {"measurement": "Relative potency", "setting": "[2]", "value": 0.64, "unit": "%"}, {"measurement": "Relative potency", "setting": "[3]", "value": 0.1, "unit": "%"}]}, {"molecule": "CC[C@H](C)[C@H](NC(=O)[C@H](Cc1ccc(O)cc1)NC(=O)[C@@H]1CCCN1C(=O)[C@H](CCCN=C(N)N)NC(=O)[C@H](CCCN=C(N)N)NC(=O)[C@@H]1CCCN1C(=O)[C@@H](N)CCCCN)C(=O)N[C@@H](CC(C)C)C(=O)O", "values": [{"measurement": "Relative potency", "setting": "[1]", "value": 73, "unit": "%"}, {"measurement": "Relative potency", "setting": "[2]", "value": 78, "unit": "%"}, {"measurement": "Relative potency", "setting": "[3]", "value": 84, "unit": "%"}]}, {"molecule": "CC[C@H](C)[C@H](NC(=O)[C@H](Cc1c[nH]c2ccccc12)NC(=O)[C@@H]1CCCN1C(=O)[C@H](CCCN=C(N)N)NC(=O)[C@H](CCCN=C(N)N)NC(=O)[C@@H]1CCCN1C(=O)[C@H](CCCCN)NC(=O)[C@H](CC(N)=O)NC(=O)[C@H](CCC(=O)O)NC(=O)[C@H](Cc1ccc(O)cc1)NC(=O)[C@H](CC(C)C)NC(=O)[C@@H]1CCC(=O)N1)C(=O)N[C@@H](CC(C)C)C(=O)O", "values": [{"measurement": "Relative potency", "setting": "[1]", "value": 3.2, "unit": "%"}, {"measurement": "Relative potency", "setting": "[2]", "value": 130, "unit": "%"}, {"measurement": "Relative potency", "setting": "[3]", "value": 102, "unit": "%"}]}, {"molecule": "CC[C@H](C)[C@H](NC(=O)[C@H](Cc1ccc(O)cc1)NC(=O)[C@@H]1CCCN1C(=O)[C@@H](N)CCCN=C(N)N)C(=O)N[C@@H](CC(C)C)C(=O)O", "values": [{"measurement": "Relative potency", "setting": "[1]", "value": 1.3, "unit": "%"}, {"measurement": "Relative potency", "setting": "[2]", "value": 11, "unit": "%"}, {"measurement": "Relative potency", "setting": "[3]", "value": 1.6, "unit": "%"}]}, {"molecule": "CC[C@H](C)[C@H](NC(=O)[C@H](Cc1ccc(O)cc1)NC(=O)[C@@H]1CCCN1C(=O)[C@@H](C)NC(=O)[C@H](CCCN=C(N)N)NC(=O)[C@@H]1CCCN1C(=O)[C@H](CCCCN)NC(=O)[C@H](CC(N)=O)NC(=O)[C@H](CCC(=O)O)NC(=O)[C@H](Cc1ccc(O)cc1)NC(=O)[C@H](CC(C)C)NC(=O)[C@@H]1CCC(=O)N1)C(=O)N[C@@H](CC(C)C)C(=O)O", "values": [{"measurement": "Relative potency", "setting": "[1]", "value": 2.6, "unit": "%"}, {"measurement": "Relative potency", "setting": "[2]", "value": 1.5, "unit": "%"}, {"measurement": "Relative potency", "setting": "[3]", "value": 0.3, "unit": "%"}]}, {"molecule": "CC[C@H](C)[C@H](NC(=O)[C@H](Cc1ccc(O)cc1)NC(=O)[C@@H]1CCCN1)C(=O)N[C@@H](CC(C)C)C(=O)O", "note": "(H-PYIL-OH)", "values": [{"measurement": "Relative potency", "setting": "[1]", "value": 0, "unit": "%"}, {"measurement": "Relative potency", "setting": "[2]", "value": 0, "unit": "%"}, {"measurement": "Relative potency", "setting": "[3]", "value": 0, "unit": "%"}]}, {"molecule": "CC(C)C[C@H](NC(=O)[C@@H]1CCC(=O)N1)C(=O)N[C@@H](Cc1ccc(O)cc1)C(=O)N[C@@H](CCC(=O)O)C(=O)N[C@@H](CC(N)=O)C(=O)N[C@@H](CCCCN)C(=O)N1CCC[C@H]1C(=O)N[C@@H](CCCN=C(N)N)C(=O)N[C@@H](CCCN=C(N)N)C(=O)N1CCC[C@H]1C(=O)N[C@@H](Cc1ccc(O)cc1)C(=O)O", "values": [{"measurement": "Relative potency", "setting": "[1]", "value": "<0.01", "unit": "%"}, {"measurement": "Relative potency", "setting": "[2]", "value": "<0.01", "unit": "%"}, {"measurement": "Relative potency", "setting": "[3]", "value": "<0.01", "unit": "%"}]}, {"molecule": "CC[C@H](C)[C@H](NC(=O)[C@H](Cc1ccc(O)cc1)NC(=O)CNC(=O)[C@H](CCCN=C(N)N)NC(=O)[C@H](CCCN=C(N)N)NC(=O)[C@@H]1CCCN1C(=O)[C@H](CCCCN)NC(=O)[C@H](CC(N)=O)NC(=O)[C@H](CCC(=O)O)NC(=O)[C@H](Cc1ccc(O)cc1)NC(=O)[C@H](CC(C)C)NC(=O)[C@@H]1CCC(=O)N1)C(=O)N[C@@H](CC(C)C)C(=O)O", "values": [{"measurement": "Relative potency", "setting": "[1]", "value": "~0.01", "unit": "%"}, {"measurement": "Relative potency", "setting": "[2]", "value": "~0.01", "unit": "%"}, {"measurement": "Relative potency", "setting": "[3]", "value": "<0.01", "unit": "%"}]}, {"molecule": "CC[C@H](C)[C@H](NC(=O)[C@H](Cc1ccccc1)NC(=O)[C@@H]1CCCN1C(=O)[C@H](CCCN=C(N)N)NC(=O)[C@H](CCCN=C(N)N)NC(=O)[C@@H]1CCCN1C(=O)[C@H](CCCCN)NC(=O)[C@H](CC(N)=O)NC(=O)[C@H](CCC(=O)O)NC(=O)[C@H](Cc1ccc(O)cc1)NC(=O)[C@H](CC(C)C)NC(=O)[C@@H]1CCC(=O)N1)C(=O)N[C@@H](CC(C)C)C(=O)O", "values": [{"measurement": "Relative potency", "setting": "[1]", "value": 15, "unit": "%"}, {"measurement": "Relative potency", "setting": "[2]", "value": 16, "unit": "%"}, {"measurement": "Relative potency", "setting": "[3]", "value": 1.4, "unit": "%"}]}, {"molecule": "H-ENKPRRPYIL-OH", "values": [{"measurement": "Relative potency", "setting": "[1]", "value": 99, "unit": "%"}, {"measurement": "Relative potency", "setting": "[2]", "value": 85, "unit": "%"}, {"measurement": "Relative potency", "setting": "[3]", "value": 92, "unit": "%"}]}, {"molecule": "CC[C@H](C)[C@H](NC(=O)[C@H](Cc1ccc(O)cc1)NC(=O)[C@@H]1CCCN1C(=O)[C@H](CCCNC(=N)N)NC(=O)[C@@H](N)CCCNC(=N)N)C(=O)N[C@@H](CC(C)C)C(=O)O", "values": [{"measurement": "Relative potency", "setting": "[1]", "value": 52, "unit": "%"}, {"measurement": "Relative potency", "setting": "[2]", "value": 69, "unit": "%"}, {"measurement": "Relative potency", "setting": "[3]", "value": 102, "unit": "%"}]}, {"molecule": "H-YENKPRRPYIL-OH", "values": [{"measurement": "Relative potency", "setting": "[1]", "value": 84, "unit": "%"}, {"measurement": "Relative potency", "setting": "[2]", "value": 90, "unit": "%"}, {"measurement": "Relative potency", "setting": "[3]", "value": 85, "unit": "%"}]}, {"molecule": "CC[C@H](C)[C@H](NC(=O)[C@H](Cc1ccc(O)cc1)NC(=O)[C@@H]1CCCN1C(=O)[C@H](CCCN=C(N)N)NC(=O)[C@H](CCCN=C(N)N)NC(=O)[C@@H]1CCCN1C(=O)[C@H](CCCCN)NC(=O)[C@H](CC(N)=O)NC(=O)[C@H](CCC(=O)O)NC(=O)[C@H](Cc1ccc(O)cc1)NC(=O)[C@H](CC(C)C)NC(=O)[C@@H]1CCC(=O)N1)C(=O)O", "values": [{"measurement": "Relative potency", "setting": "[1]", "value": 0.09, "unit": "%"}, {"measurement": "Relative potency", "setting": "[2]", "value": 0.65, "unit": "%"}, {"measurement": "Relative potency", "setting": "[3]", "value": 0.03, "unit": "%"}]}, {"molecule": "CC[C@H](C)[C@H](NC(=O)[C@@H](Cc1ccccc1)NC(=O)[C@@H]1CCCN1C(=O)[C@H](CCCN=C(N)N)NC(=O)[C@H](CCCN=C(N)N)NC(=O)[C@@H]1CCCN1C(=O)[C@H](CCCCN)NC(=O)[C@H](CC(N)=O)NC(=O)[C@H](CCC(=O)O)NC(=O)[C@H](Cc1ccc(O)cc1)NC(=O)[C@H](CC(C)C)NC(=O)[C@@H]1CCC(=O)N1)C(=O)N[C@@H](CC(C)C)C(=O)O", "values": [{"measurement": "Relative potency", "setting": "[1]", "value": "~0.01", "unit": "%"}, {"measurement": "Relative potency", "setting": "[2]", "value": "~0.02", "unit": "%"}, {"measurement": "Relative potency", "setting": "[3]", "value": "<0.01", "unit": "%"}]}, {"molecule": "CC(C)C[C@H](NC(=O)[C@@H]1CCC(=O)N1)C(=O)N[C@@H](Cc1ccc(O)cc1)C(=O)N[C@@H](CCC(=O)O)C(=O)N[C@@H](CC(N)=O)C(=O)N[C@@H](CCCCN)C(=O)N1CCC[C@H]1C(=O)N[C@@H](CCCN=C(N)N)C(=O)N[C@@H](CCCN=C(N)N)C(=O)N1CCC[C@H]1C(=O)O", "values": [{"measurement": "Relative potency", "setting": "[1]", "value": 0, "unit": "%"}, {"measurement": "Relative potency", "setting": "[2]", "value": 0, "unit": "%"}, {"measurement": "Relative potency", "setting": "[3]", "value": 0, "unit": "%"}]}, {"molecule": "CC[C@H](C)[C@H](NC(=O)[C@H](Cc1ccc(O)cc1)NC(=O)[C@@H]1CCCN1C(=O)[C@H](CCCN=C(N)N)NC(=O)[C@H](CCCN=C(N)N)NC(=O)[C@@H]1CCCN1C(=O)[C@H](CCCCN)NC(=O)[C@H](CC(N)=O)NC(=O)[C@H](CCC(=O)O)NC(=O)[C@H](Cc1ccc(O)cc1)NC(=O)[C@@H](N)CC(C)C)C(=O)N[C@@H](CC(C)C)C(=O)O", "values": [{"measurement": "Relative potency", "setting": "[1]", "value": 94, "unit": "%"}, {"measurement": "Relative potency", "setting": "[2]", "value": 90, "unit": "%"}, {"measurement": "Relative potency", "setting": "[3]", "value": 87, "unit": "%"}]}, {"molecule": "H-PRRPYIL-OH", "values": [{"measurement": "Relative potency", "setting": "[1]", "value": 49, "unit": "%"}, {"measurement": "Relative potency", "setting": "[2]", "value": 65, "unit": "%"}, {"measurement": "Relative potency", "setting": "[3]", "value": 59, "unit": "%"}]}]}
